Source: ChEMBL document CHEMBL1134588, “[2',6'-Dimethyltyrosine]dynorphin A(1-11)-NH2 analogues lacking an N-terminal amino group: potent and selective kappa opioid antagonists” (J Med Chem, 2001)

Experiments:
[1] = target: Kappa-type opioid receptor (Cavia porcellus, UniProt P41144); assay: Binding affinity was measured on opioid receptor kappa 1
Cavia porcellus = species: Cavia porcellus; assay: Inhibitory concentration of compound was measured in guinea pig ileum(GPI) assay; type: functional
Procedure, shortened: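 Isolated guinea pig ileum, measuring inhibition of electrically evoked contractions. Each preparation received a [Leu5]enkephalin dose-response curve as standard, and the IC50 values were normalized to it.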

Mus musculus = species: Mus musculus; assay: Inhibitory concentration of compound was measured in mouse vas deferens assay; type: functional
Procedure, shortened: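 Mouse vas deferens bioassay, measuring inhibition of electrically evoked contractions. A [Leu5]enkephalin standard dose-response curve was run on each vas preparation, and the IC50 values were normalized accordingly.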

[2] = target: Kappa-type opioid receptor (Cavia porcellus) (UniProt P41144); assay: Antagonist activity was evaluated in the guinea pig ileum assay against Dyn A(1-13)-selective agonist of opioid receptor kappa 1; type: functional, tissue-based
Kappa-type opioid receptor (Cavia porcellus), sequence (P41144 whole entry): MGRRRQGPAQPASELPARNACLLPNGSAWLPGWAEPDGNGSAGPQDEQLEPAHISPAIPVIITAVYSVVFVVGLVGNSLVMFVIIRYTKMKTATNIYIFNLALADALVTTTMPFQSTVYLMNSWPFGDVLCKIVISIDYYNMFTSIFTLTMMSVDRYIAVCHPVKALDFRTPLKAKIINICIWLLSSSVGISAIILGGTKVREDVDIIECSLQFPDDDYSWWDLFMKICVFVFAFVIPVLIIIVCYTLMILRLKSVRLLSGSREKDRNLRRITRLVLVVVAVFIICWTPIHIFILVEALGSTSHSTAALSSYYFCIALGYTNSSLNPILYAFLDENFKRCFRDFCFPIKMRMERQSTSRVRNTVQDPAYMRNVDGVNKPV

[3] = target: Delta-type opioid receptor (Mus musculus) (UniProt P32300); assay: Antagonist activity was evaluated in the mouse vas deferens assay against DPDPE which is selective agonist of Delta receptor; type: functional, tissue-based
Delta-type opioid receptor (Mus musculus), sequence (P32300 whole entry): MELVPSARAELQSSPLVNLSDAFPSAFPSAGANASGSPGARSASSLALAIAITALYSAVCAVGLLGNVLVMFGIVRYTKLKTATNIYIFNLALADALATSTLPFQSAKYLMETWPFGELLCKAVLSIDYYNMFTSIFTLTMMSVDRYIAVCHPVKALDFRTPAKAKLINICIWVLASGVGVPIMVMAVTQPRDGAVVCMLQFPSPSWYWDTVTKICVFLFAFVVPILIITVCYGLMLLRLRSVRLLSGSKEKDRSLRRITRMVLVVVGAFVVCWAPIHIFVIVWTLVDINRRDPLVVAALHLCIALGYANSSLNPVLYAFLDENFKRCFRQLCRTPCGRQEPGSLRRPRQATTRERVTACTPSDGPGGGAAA
Procedure, shortened: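 Mouse vas deferens, electrically evoked contractions; delta antagonism against DPDPE at fixed antagonist 30 nM to 10 µM. Ke obtained from agonist IC50 ratio with versus without antagonist; each vas preparation standardized with [Leu5]enkephalin dose-response. Means of three to six determinations ± SEM.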

[4] = target: Mu-type opioid receptor (Cavia porcellus) (UniProt P97266); assay: Antagonist activity was evaluated in the guinea pig ileum assay against TAPP-selective agonist of Mu receptor; type: functional, tissue-based
Mu-type opioid receptor (Cavia porcellus), sequence (P97266 whole entry): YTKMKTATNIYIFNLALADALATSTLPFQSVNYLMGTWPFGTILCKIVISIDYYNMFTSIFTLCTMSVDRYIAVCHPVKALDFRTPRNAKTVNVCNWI
Procedure, shortened: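 Mu antagonism in guinea pig ileum (electrically evoked contractions) versus agonist TAPP, fixed antagonist concentrations 100 nM to 5 µM. Ke computed from shift in agonist IC50 (with/without antagonist), IC50s normalized against per-tissue [Leu5]enkephalin standard. Mean of three to six runs ± SEM.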

[5] = target: Kappa-type opioid receptor (Cavia porcellus) (UniProt P41144); assay: Antagonist activity was evaluated in the guinea pig ileum assay against U50,488- selective agonist of opioid receptor kappa 1; type: functional, tissue-based
Procedure, shortened: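 Ke taken from agonist IC50 ratio in presence versus absence of antagonist; [Leu5]enkephalin dose-response on each ileum used to normalize IC50s. Three to six determinations, mean ± SEM.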

Kappa-type opioid receptor, sequence (P41144 whole entry): as the sequence (P41144 whole entry) above

Structure (SMILES)	Ki [1]	IC50 (Mus musculus)	other results
CC[C@H](C)[C@H](NC(=O)[C@H](CCCNC(=N)N)NC(=O)[C@H](CCCNC(=N)N)NC(=O)[C@H](CC(C)C)NC(=O)[C@H](Cc1ccccc1)NC(=O)CNC(=O)CNC(=O)CCc1c(C)cc(O)cc1C)C(=O)N[C@@H](CCCNC(=N)N)C(=O)N1CCC[C@H]1C(=O)N[C@@H](CCCCN)C(N)=O	3.49 nM		
CC[C@H](C)[C@H](NC(=O)[C@H](CCCN=C(N)N)NC(=O)[C@H](CCCN=C(N)N)NC(=O)[C@H](CC(C)C)NC(=O)[C@H](Cc1ccccc1)NC(=O)CNC(=O)CNC(=O)[C@@H](N)Cc1ccc(O)cc1)C(=O)N[C@@H](CCCN=C(N)N)C(=O)N1CCC[C@H]1C(=O)N[C@@H](CCCCN)C(N)=O		12.9 nM	IC50 (Cavia porcellus): 0.456 nM
CC[C@H](C)[C@H](NC(=O)[C@H](CCCN=C(N)N)NC(=O)[C@H](CCCN=C(N)N)NC(=O)[C@H](CC(C)C)NC(=O)[C@H](Cc1ccccc1)NC(=O)CNC(=O)CNC(=O)[C@@H](N)Cc1c(C)cc(O)cc1C)C(=O)N[C@@H](CCCN=C(N)N)C(=O)N1CCC[C@H]1C(=O)N[C@@H](CCCCN)C(N)=O		0.377 nM	IC50 (Cavia porcellus): 0.502 nM
Oc1ccc2c3c1O[C@H]1c4[nH]c5c(c4C[C@@]4(O)[C@@H](C2)N(CC2CC2)CC[C@]314)C[C@@]1(O)[C@H]2Cc3ccc(O)c4c3[C@@]1(CCN2CC1CC1)[C@H]5O4 [NORBINALTORPHIMINE]	0.81 nM		
CC[C@H](C)[C@H](NC(=O)[C@H](CCCN=C(N)N)NC(=O)[C@H](CCCN=C(N)N)NC(=O)[C@H](CC(C)C)NC(=O)[C@H](Cc1ccccc1)NC(=O)[C@@H](C)NC(=O)CNC(=O)[C@@H](C)Cc1c(C)cc(O)cc1C)C(=O)N[C@@H](CCCN=C(N)N)C(=O)N1CCC[C@H]1C(=O)N[C@@H](CCCCN)C(N)=O	2.47 nM		
CC[C@H](C)[C@H](NC(=O)[C@H](CCCNC(=N)N)NC(=O)[C@H](CCCNC(=N)N)NC(=O)[C@H](CC(C)C)NC(=O)[C@H](Cc1ccccc1)NC(=O)CNC(=O)CNC(=O)[C@@H](C)Cc1c(C)cc(O)cc1C)C(=O)N[C@@H](CCCNC(=N)N)C(=O)N1CCC[C@H]1C(=O)N[C@@H](CCCCN)C(N)=O			Ke [2]: 0.632 nM; Ke [3]: 3.22 µM; Ke [4]: 925 nM; Ke [5]: 3.92 nM
CC[C@H](C)[C@H](NC(=O)[C@H](CCCN=C(N)N)NC(=O)[C@H](CCCN=C(N)N)NC(=O)[C@H](CC(C)C)NC(=O)[C@H](Cc1ccccc1)NC(=O)[C@@H](C)NC(=O)CNC(=O)CCc1c(C)cc(O)cc1C)C(=O)N[C@@H](CCCN=C(N)N)C(=O)N1CCC[C@H]1C(=O)N[C@@H](CCCCN)C(N)=O	3.84 nM		
CC[C@H](C)[C@H](NC(=O)[C@H](CCCNC(=N)N)NC(=O)[C@H](CCCNC(=N)N)NC(=O)[C@H](CC(C)C)NC(=O)[C@H](Cc1ccccc1)NC(=O)CNC(=O)CNC(=O)CCc1ccc(O)cc1)C(=O)N[C@@H](CCCNC(=N)N)C(=O)N1CCC[C@H]1C(=O)N[C@@H](CCCCN)C(N)=O	30.7 nM	722 nM	
